Experimental data reported in article PMC3045600 (Nucleic Acids Research, 2010).
Where “and” joins values, the source holds several entries; their conditions need not be identical. Identical values can stand only once. Like-named read-outs stand apart in the source and are kept apart here.

Key:
[1] = target: T1, bacteriophage T4 DNA polymerase (gp43 exo−) (Enterobacteria phage T4, UniProt P04415, D219A); type: biochemical; conditions: 150 µM dXTP, then 500 µM dGTP, quenched at 180 s; 13/20SP-mer
T1 sequence (P04415 1-898 D219A): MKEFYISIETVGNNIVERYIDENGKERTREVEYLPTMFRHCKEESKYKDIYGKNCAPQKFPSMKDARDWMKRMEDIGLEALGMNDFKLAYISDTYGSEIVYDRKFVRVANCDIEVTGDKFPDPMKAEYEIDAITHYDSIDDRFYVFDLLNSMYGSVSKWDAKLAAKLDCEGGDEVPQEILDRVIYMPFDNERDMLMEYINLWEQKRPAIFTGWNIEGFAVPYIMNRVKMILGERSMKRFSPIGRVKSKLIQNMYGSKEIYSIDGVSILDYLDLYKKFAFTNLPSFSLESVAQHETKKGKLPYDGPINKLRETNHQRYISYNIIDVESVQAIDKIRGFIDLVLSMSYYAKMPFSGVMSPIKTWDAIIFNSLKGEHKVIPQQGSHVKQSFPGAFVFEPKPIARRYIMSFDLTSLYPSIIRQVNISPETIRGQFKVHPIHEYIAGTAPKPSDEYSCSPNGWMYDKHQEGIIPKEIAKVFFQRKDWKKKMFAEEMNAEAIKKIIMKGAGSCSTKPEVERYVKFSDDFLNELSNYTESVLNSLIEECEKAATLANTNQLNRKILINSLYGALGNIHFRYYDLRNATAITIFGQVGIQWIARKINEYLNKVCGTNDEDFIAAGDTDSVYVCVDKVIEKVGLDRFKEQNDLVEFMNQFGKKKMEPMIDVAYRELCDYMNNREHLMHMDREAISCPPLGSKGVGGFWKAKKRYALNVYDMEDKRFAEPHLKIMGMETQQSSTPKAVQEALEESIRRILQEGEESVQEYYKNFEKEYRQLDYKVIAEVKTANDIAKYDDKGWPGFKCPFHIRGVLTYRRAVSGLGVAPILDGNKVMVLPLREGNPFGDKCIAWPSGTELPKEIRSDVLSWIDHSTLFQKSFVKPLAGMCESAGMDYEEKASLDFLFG
Procedure, shortened: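 Exonuclease-deficient T4 gp43 (D219A), 500 nM, with 250 nM 5′-32P-labelled 13/20SP-mer, in 25 mM Tris–OAc pH 7.5, 150 mM KOAc, 10 mM 2-mercaptoethanol and 10 mM Mg2+ at 25°C. Test nucleotide (150 µM) was inserted for 5 min, then 500 µM dGTP was added. Reactions were quenched with 350 mM EDTA and resolved on 20% sequencing gels. Extended versus non-extended primer was quantified by phosphorimaging, corrected for the zero point.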

[2] = target: T2, exonuclease-deficient bacteriophage T4 DNA polymerase (gp43 exo−) (Enterobacteria phage T4, UniProt P04415, D219A); conditions: single abasic site, cited from earlier work; for Kd: read-out: Kd, app
T2 sequence (P04415 1-898 D219A): T1 sequence (P04415 1-898 D219A)

[3] = target: T2, exonuclease-deficient bacteriophage T4 DNA polymerase (gp43 exo−); conditions: double abasic site, cited from earlier work; for Kd: read-out: Kd, app
[4] = target: T2, exonuclease-deficient bacteriophage T4 DNA polymerase (gp43 exo−); conditions: blunt end DNA, cited from earlier work; for Kd: read-out: Kd, app
[5] = target: T2, exonuclease-deficient bacteriophage T4 DNA polymerase (gp43 exo−); conditions: opposite thymine, cited from earlier work; for Kd: read-out: Kd, app
[6] = target: T1, bacteriophage T4 DNA polymerase (gp43 exo−); conditions: previously demonstrated; cited from earlier work

Compound | Extension beyond the nucleotide paired opposite an abasic site [1] | Kd [2] | kpol [2] | kpol/Kd, app [2] | kpol [3] | kpol/Kd, app [3] | Kd [3] | kpol [4] | kpol/Kd, app [4] | Kd [4] | kpol [5] | kpol/Kd, app [5] | Kd [5] | Extension beyond the nucleotide paired opposite an abasic site [6]
O=[N+]([O-])c1ccc2c(ccn2C2CC(O)C(COP(=O)(O)OP(=O)(O)OP(=O)(O)O)O2)c1 (stereo not shown) [5-NITP] | does not extend | 18 ± 3 µM | 126 s⁻¹ and 126 ± 7 s⁻¹ | 7 000 000 M^−1 s^−1 | 70 ± 6 s⁻¹ | 3 890 000 M^−1 s^−1 | 18 ± 5 µM | 0.015 ± 0.004 s⁻¹ | 710 M⁻¹ s⁻¹ | 21 ± 8 µM | 0.9 ± 0.1 s⁻¹ | 100 000 M^−1 s^−1 | 9 ± 1 µM | –
O=P(O)(O)OP(=O)(O)OP(=O)(O)OC[C@H]1O[C@@H](n2ccc3cc(-c4ccccc4)ccc32)C[C@@H]1O [5-PhITP] | does not extend | 14 ± 3 µM | 53 s⁻¹ and 53 ± 4 s⁻¹ | – | 45 ± 3 s⁻¹ | 3 750 000 M^−1 s^−1 | 12 ± 2 µM | 0.007 ± 0.004 s⁻¹ | 160 M⁻¹ s⁻¹ | 45 ± 8 µM | 0.16 ± 0.01 s⁻¹ | 6400 M⁻¹ s⁻¹ | 25 ± 7 µM | –
Nc1ncnc2c1ncn2[C@H]1C[C@H](O)[C@@H](COP(=O)(O)OP(=O)(O)OP(=O)(O)O)O1 [dATP] | showed extension beyond the abasic site | 35 ± 5 µM | 0.15 ± 0.01 s⁻¹ | 4300 M⁻¹ s⁻¹ | 0.55 ± 0.05 s⁻¹ | 3500 M⁻¹ s⁻¹ | 157 ± 28 µM | – | – | – | 100 ± 10 s⁻¹ | 10 000 000 M^−1 s^−1 | 10 ± 2 µM | extends beyond
Nc1nc2c(ncn2[C@H]2C[C@H](O)[C@@H](COP(=O)(O)OP(=O)(O)OP(=O)(O)O)O2)c(=O)[nH]1 [dGTP] | – | – | – | – | – | – | – | – | – | – | – | – | – | extends beyond
